Experimental data taken from ChEMBL document CHEMBL4673301, “Design, synthesis, and anti-proliferative evaluation of new quinazolin-4(3H)-ones as potential VEGFR-2 inhibitors” (Bioorg Med Chem, 2021).

Legend:
[1] = tested on: HepG2; assay: Antiproliferative activity against human HepG2 cells assessed as reduction in cell viability incubated for 24 hrs by MTT assay; format: functional, cell-based; conditions: HepG2, 24 h
Outline: (§1)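 Cells from ATCC grown in RPMI-1640 with 10% FBS, penicillin 100 unit/ml and streptomycin 100 μg/ml at 37 °C, 5% CO2. Seeded at 1.0 x 10^4 cells/well for 48 h, then exposed to a range of compound concentrations for 24 h. MTT (5 mg/ml) added for 4 h, formazan dissolved in DMSO, A570 read. Viability taken as % of untreated. Duplicate wells, at least three independent IC50 determinations.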

[2] = tested on: HCT-116; assay: Antiproliferative activity against human HCT-116 cells assessed as reduction in cell viability incubated for 24 hrs by MTT assay; format: functional, cell-based; conditions: HCT-116, 24 h; outline: as §1
[3] = tested on: MCF7; assay: Antiproliferative activity against human MCF7 cells assessed as reduction in cell viability incubated for 24 hrs by MTT assay; format: functional, cell-based; conditions: MCF7, 24 h; outline: as §1
[4] = target: Vascular endothelial growth factor receptor 2 (Homo sapiens, UniProt P35968)
[5] = tested on: MCF7; assay: Potency index, ratio of IC50 of doxorubicin to IC50 of compound for antiproliferative activity against human MCF7 cells assessed as reduction in cell viability incubated for 24 hrs by MTT assay; format: functional
[6] = tested on: HepG2; assay: Potency index, ratio of IC50 of doxorubicin to IC50 of compound for antiproliferative activity against human HepG2 cells assessed as reduction in cell viability incubated for 24 hrs by MTT assay; format: functional
[7] = tested on: MCF7; assay: Potency index, ratio of IC50 of sorafenib to IC50 of compound for antiproliferative activity against human MCF7 cells assessed as reduction in cell viability incubated for 24 hrs by MTT assay; format: functional
[8] = tested on: HCT-116; assay: Potency index, ratio of IC50 of sorafenib to IC50 of compound for antiproliferative activity against human HCT-116 cells assessed as reduction in cell viability incubated for 24 hrs by MTT assay; format: functional
[9] = tested on: HCT-116; assay: Potency index, ratio of IC50 of doxorubicin to IC50 of compound for antiproliferative activity against human HCT-116 cells assessed as reduction in cell viability incubated for 24 hrs by MTT assay; format: functional
[10] = tested on: HepG2; assay: Potency index, ratio of IC50 of sorafenib to IC50 of compound for antiproliferative activity against human HepG2 cells assessed as reduction in cell viability incubated for 24 hrs by MTT assay; format: functional

Chain of Vascular endothelial growth factor receptor 2 (P35968 whole entry): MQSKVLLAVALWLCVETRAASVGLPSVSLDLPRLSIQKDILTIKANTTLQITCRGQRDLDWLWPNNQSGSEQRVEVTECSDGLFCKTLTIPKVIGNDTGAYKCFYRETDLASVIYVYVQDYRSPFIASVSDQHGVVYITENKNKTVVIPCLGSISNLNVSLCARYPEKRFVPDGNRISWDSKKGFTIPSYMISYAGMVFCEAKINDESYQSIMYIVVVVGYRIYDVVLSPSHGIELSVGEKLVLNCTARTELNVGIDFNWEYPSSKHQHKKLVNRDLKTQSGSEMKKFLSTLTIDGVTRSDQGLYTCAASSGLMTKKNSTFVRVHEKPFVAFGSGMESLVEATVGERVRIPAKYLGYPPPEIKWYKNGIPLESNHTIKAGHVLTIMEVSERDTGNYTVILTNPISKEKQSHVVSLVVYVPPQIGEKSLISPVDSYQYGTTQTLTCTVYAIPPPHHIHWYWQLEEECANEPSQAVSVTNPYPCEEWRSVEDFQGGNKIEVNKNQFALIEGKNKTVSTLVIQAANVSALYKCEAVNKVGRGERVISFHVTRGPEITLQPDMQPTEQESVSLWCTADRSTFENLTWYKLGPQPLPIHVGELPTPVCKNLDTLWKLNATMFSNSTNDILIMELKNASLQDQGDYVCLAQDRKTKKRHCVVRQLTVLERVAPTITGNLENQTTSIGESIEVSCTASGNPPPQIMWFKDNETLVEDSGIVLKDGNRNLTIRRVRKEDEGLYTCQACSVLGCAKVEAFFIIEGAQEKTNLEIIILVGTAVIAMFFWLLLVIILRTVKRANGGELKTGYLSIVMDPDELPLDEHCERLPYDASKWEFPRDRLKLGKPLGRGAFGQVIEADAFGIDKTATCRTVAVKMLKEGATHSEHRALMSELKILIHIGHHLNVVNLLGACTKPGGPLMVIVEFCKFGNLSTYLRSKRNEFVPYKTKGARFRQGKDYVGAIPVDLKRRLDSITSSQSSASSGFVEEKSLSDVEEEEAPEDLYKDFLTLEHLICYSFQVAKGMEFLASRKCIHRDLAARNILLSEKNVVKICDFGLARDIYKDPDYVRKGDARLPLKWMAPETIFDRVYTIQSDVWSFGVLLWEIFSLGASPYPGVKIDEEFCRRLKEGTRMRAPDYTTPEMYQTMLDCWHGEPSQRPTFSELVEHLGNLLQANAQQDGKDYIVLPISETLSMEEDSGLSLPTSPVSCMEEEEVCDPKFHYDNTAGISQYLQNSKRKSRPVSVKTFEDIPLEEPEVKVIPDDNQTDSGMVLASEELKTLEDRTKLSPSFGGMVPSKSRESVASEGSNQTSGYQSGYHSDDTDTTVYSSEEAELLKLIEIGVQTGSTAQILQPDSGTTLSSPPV

Row | Structure (SMILES) | IC50 [1] [µM] | IC50 [2] [µM] | IC50 [3] [µM] | IC50 [4] [µM] | Ratio IC50 [5] | Ratio IC50 [6] | Ratio IC50 [7] | Ratio IC50 [8] | Ratio IC50 [9] | Ratio IC50 [10]
1 | Cc1ccc(-n2c(SCC(=O)Nc3ccc(C(=O)NC4CCCCC4)cc3)nc3ccccc3c2=O)cc1 | 16.5 | 14.1 | 24.9 |  |  |  |  |  |  | 
2 | C/C(=N\NC(=O)c1ccccc1)c1ccc(NC(=O)CSc2nc3ccccc3c(=O)n2-c2ccc(C)cc2)cc1 | 30.5 | 29 | 35.9 |  |  |  |  |  |  | 
3 | Cc1ccc(-n2c(SCC(=O)Nc3ccc(C(=O)NNC(=O)c4ccccc4O)cc3)nc3ccccc3c2=O)cc1 | 11.7 | 10.8 | 14.4 | 1.07 |  |  |  |  |  | 
4 | Cc1ccc(-n2c(SCC(=O)Nc3ccc(C(=O)NCc4ccccc4)cc3)nc3ccccc3c2=O)cc1 | 17.4 | 13.4 | 18.3 | 1.4 |  |  |  |  |  | 
5 | Cc1ccc(-n2c(SCC(=O)Nc3ccc(C(=O)NNc4ccccc4)cc3)nc3ccccc3c2=O)cc1 | 12.1 | 9.4 | 16.1 | 1.21 |  |  |  |  |  | 
6 | CC(=O)c1ccc(NC(=O)CSc2nc3ccccc3c(=O)n2-c2ccc(C)cc2)cc1 | 12.3 | 8.27 | 13.5 | 1.78 |  |  |  |  |  | 
7 | Cc1ccc(-n2c(SCC(=O)Nc3ccc(C(=O)Nc4ccccc4)cc3)nc3ccccc3c2=O)cc1 | 21.8 | 16.6 | 26.9 | 1.37 |  |  |  |  |  | 
8 | C/C(=N\NC(=O)c1ccccc1Cl)c1ccc(NC(=O)CSc2nc3ccccc3c(=O)n2-c2ccc(C)cc2)cc1 | 22.6 | 17.1 | 23 |  |  |  |  |  |  | 
9 | CCOC(=O)c1ccc(NC(=O)c2ccc(NC(=O)CSc3nc4ccccc4c(=O)n3-c3ccc(C)cc3)cc2)cc1 | 21.5 | 17 | 23.7 |  |  |  |  |  |  | 
10 | Cc1ccc(-n2c(SCC(=O)Nc3ccc(C(=O)Nc4ccc(Cl)cc4)cc3)nc3ccccc3c2=O)cc1 | 4.12 | 3.67 | 5.99 | 0.685 |  |  |  |  |  | 
11 | Cc1ccc(NC(=O)c2ccc(NC(=O)CSc3nc4ccccc4c(=O)n3-c3ccc(C)cc3)cc2)cc1 | 19 | 17.4 | 28.4 |  |  |  |  |  |  | 
12 | C/C(=N\NC(=O)c1cccc(Cl)c1)c1ccc(NC(=O)CSc2nc3ccccc3c(=O)n2-c2ccc(C)cc2)cc1 | 33.8 | 30.4 | 40.9 |  |  |  |  |  |  | 
13 | C/C(=N\NC(=O)c1ccccc1O)c1ccc(NC(=O)CSc2nc3ccccc3c(=O)n2-c2ccc(C)cc2)cc1 | 11.9 | 12.4 | 15.4 | 1.06 |  |  |  |  |  | 
14 | C/C(=N\NC(=O)c1cc([N+](=O)[O-])ccc1Cl)c1ccc(NC(=O)CSc2nc3ccccc3c(=O)n2-c2ccc(C)cc2)cc1 | 1.88 | 1.68 | 3.91 | 0.452 | 1.96 | 4.39 | 1.84 | 5.59 | 5.73 | 3.88
15 | CC(=O)NS(=O)(=O)c1ccc(NC(=O)CSc2nc3ccccc3c(=O)n2-c2ccc(C)cc2)cc1 | 4.19 | 6.14 | 6.79 | 0.721 |  |  |  |  |  | 
16 | Cc1ccc(-n2c(SCC(=O)Nc3ccc(S(=O)(=O)Nc4nc(C)cc(C)n4)cc3)nc3ccccc3c2=O)cc1 | 6.76 | 5.24 | 7.1 | 0.707 |  |  |  |  |  | 
17 | C/C(=N\NC(N)=S)c1ccc(NC(=O)CSc2nc3ccccc3c(=O)n2-c2ccc(C)cc2)cc1 | 8.38 | 8.32 | 9.89 | 1 |  |  |  |  |  | 
18 | Cc1ccc(-n2c(SCC(=O)Nc3ccc(S(=O)(=O)Nc4ccccn4)cc3)nc3ccccc3c2=O)cc1 | 30 | 24.1 | 30.6 |  |  |  |  |  |  | 
19 | C/C(=N\NC(=O)c1ccc(Cl)cc1)c1ccc(NC(=O)CSc2nc3ccccc3c(=O)n2-c2ccc(C)cc2)cc1 | 41.6 | 37.1 | 44 |  |  |  |  |  |  | 
20 | COc1cccc2c1C(=O)c1c(O)c3c(c(O)c1C2=O)C[C@@](O)(C(=O)CO)C[C@@H]3O[C@H]1C[C@H](N)[C@H](O)[C@H](C)O1 [DOXORUBICIN] |  | 9.63 |  |  |  |  |  |  |  | 
21 | CNC(=O)c1cc(Oc2ccc(NC(=O)Nc3ccc(Cl)c(C(F)(F)F)c3)cc2)ccn1 [SORAFENIB] | 7.31 | 9.4 | 7.21 |  |  |  |  |  |  | 
